Values after ≈ are worked out from the molar mass of the structure shown.
Tests used:
Streptococcus pneumoniae [1] = experiment: MIC value measured against streptococcus pneumoniae Park1; assay type: functional
Mus musculus [2] = experiment: ED50 value was measured by po administration against streptococcus pyogenes infection in mice (in vivo, in experiment 3); assay type: functional; details: Mus musculus, po; read-out: ED50
Mus musculus [3] = experiment: ED50 value was measured by sc administration against streptococcus pyogenes infection in mice (in vivo, in experiment 1); assay type: functional
Method in brief: (§1)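 Infected mice were dosed orally or subcutaneously at 1 and 5 h postinfection, 0.25 mL of antibiotic solution in 10% aqueous ethanol per dose. Tartaric acid was added where needed for solubility. Several dose concentrations were tested to give the ED50.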

Mus musculus [4] = experiment: Plasma concentration in mice was determined by subcutaneous administration, 20 mg/kg at 2 hr; assay type: functional, organism-based; design: dose 20 mg/kg
Method in brief: (§2)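 Mice given 20 mg/kg orally or subcutaneously; peripheral plasma sampled at 5, 20 and 40 min and at 1, 2 and 4 h after dosing. Microbiological assay used Micrococcus luteus seeded in Antibiotic Medium 1, with zone sizes converted by the compound's own standard curve. Each value is the average of five mice per time point.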

Streptococcus pyogenes [5] = experiment: Effective dose against mice infected with streptococcus pyogenes after peroral administration (in vivo); assay type: functional; details: in Mus musculus, po
Mus musculus [6] = experiment: ED50 value was measured by po administration against streptococcus pyogenes infection in mice (in vivo, in experiment 1); assay type: functional; method in brief: as §1
Rattus norvegicus [7] = organism: Rattus norvegicus
Rattus norvegicus [8] = organism: Rattus norvegicus; experiment: Fluid concentration in urine was determined in rats at 0.5 hr; assay type: functional
Method in brief: (§3)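 Rats dosed by gavage at 20 mg/kg; lung, liver, kidney, urine and serum sampled at 0.5, 1, 2, 4 and 6 h after dosing. Antibiotic measured by microbiological assay with Micrococcus luteus seeded in Antibiotic Medium 1. Zone sizes were read against the standard curve for the same compound. Each value is the average of three rats per time point.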

Mus musculus [9] = experiment: ED50 value was measured by sc administration against streptococcus pneumoniae infection in mice (in vivo, in experiment 3); assay type: functional; details: Mus musculus, sc; read-out: ED50
Rattus norvegicus [10] = organism: Rattus norvegicus; experiment: Fluid concentration in lung tissue was determined in rats at 2 h; assay type: functional; method in brief: as §3
Mus musculus [11] = experiment: Plasma concentration in mice was determined by subcutaneous administration, 20 mg/kg at 5 min; assay type: functional, organism-based; design: dose 20 mg/kg; method in brief: as §2
Rattus norvegicus [12] = organism: Rattus norvegicus; experiment: Fluid concentration in liver tissue was determined in rats at 1 h; assay type: functional; method in brief: as §3
Rattus norvegicus [13] = organism: Rattus norvegicus; experiment: Fluid concentration in lung tissue was determined in rats at 4 h; assay type: functional; method in brief: as §3
Haemophilus influenzae = experiment: MIC value was measured against haemophilus influenzae CL; assay type: functional
Rattus norvegicus [14] = organism: Rattus norvegicus; experiment: Fluid concentration in lung tissue was determined in rats at 6 h; assay type: functional; method in brief: as §3
Rattus norvegicus [15] = organism: Rattus norvegicus; remark: listed apart in the source
Mus musculus [16] = organism: Mus musculus
Rattus norvegicus [17] = organism: Rattus norvegicus; experiment: Fluid concentration in liver tissue was determined in rats at 0.5 h; assay type: functional
Method in brief: (§4)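 Rats were gavaged at 20 mg/kg and tissues sampled 0.5–6 h after dosing. Drug was assayed microbiologically with Micrococcus luteus seeded in Antibiotic Media 1. Zone sizes were read against each compound's own standard curve. Values are the mean of three rats per time point, in μg/g.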

Mus musculus [18] = experiment: ED50 value was measured by po administration against staphylococcus aureus infection in mice (in vivo, in experiment 1); assay type: functional; method in brief: as §1
Streptococcus pneumoniae [19] = experiment: Effective dose against mice infected with streptococcus pneumoniae after peroral administration (in vivo); assay type: functional; details: in Mus musculus, po
Rattus norvegicus [20] = organism: Rattus norvegicus; experiment: Fluid concentration in lung tissue was determined in rats at 0.5 h; assay type: functional; method in brief: as §3
Rattus norvegicus [21] = organism: Rattus norvegicus; remark: listed apart in the source
Rattus norvegicus [22] = experiment: Plasma concentration in rats was determined by oral administration, 20 mg/kg at 40 min; assay type: functional, organism-based; design: dose 20 mg/kg
Method in brief: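 Peripheral plasma antibiotic levels in rats given 20 mg/kg orally or subcutaneously. Plasma was sampled at timed points after dosing. Levels were measured by microbiological agar assay with Micrococcus luteus seeded in Antibiotic Media 1, reading zone sizes, and were calculated from a standard curve for the appropriate compound. Each value is the average of three rats per time point, in μg/mL.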

Streptococcus pyogenes [23] = experiment: MIC value measured against streptococcus pyogenes C203; assay type: functional
Staphylococcus aureus [24] = experiment: MIC value measured against staphylococcus aureus X1; assay type: functional
Rattus norvegicus [25] = organism: Rattus norvegicus; experiment: Fluid concentration in serum was determined in rats at 4 hr; assay type: functional; method in brief: as §3
Rattus norvegicus [26] = organism: Rattus norvegicus; experiment: Fluid concentration in kidney tissue was determined in rats at 4 hr; assay type: functional; method in brief: as §4
Rattus norvegicus [27] = organism: Rattus norvegicus; experiment: Fluid concentration in urine was determined in rats at 1 hr; assay type: functional; method in brief: as §3
Mus musculus [28] = experiment: Plasma concentration in mice was determined by subcutaneous administration, 20 mg/kg at 20 min; assay type: functional, organism-based; design: dose 20 mg/kg; method in brief: as §2
Staphylococcus aureus [29] = experiment: Effective dose against mice infected with Staphylococcus aureus after peroral administration (in vivo); assay type: functional; details: in Mus musculus, po
Rattus norvegicus [30] = organism: Rattus norvegicus; experiment: Fluid concentration in serum was determined in rats at 6 hr; assay type: functional; method in brief: as §3
Mus musculus [31] = experiment: ED50 value was measured by sc administration against staphylococcus aureus infection in mice (in vivo, in experiment 3); assay type: functional; details: Mus musculus, sc; read-out: ED50
Mus musculus [32] = experiment: ED50 value was measured by po administration against streptococcus pneumoniae infection in mice (in vivo, in experiment 1); assay type: functional; method in brief: as §1
Rattus norvegicus [33] = organism: Rattus norvegicus; experiment: Fluid concentration in lung tissue was determined in rats at 1 h; assay type: functional; method in brief: as §3
Mus musculus [34] = experiment: ED50 value was measured by po administration against streptococcus pneumoniae infection in mice (in vivo, in experiment 3); assay type: functional; details: Mus musculus, po; read-out: ED50
Mus musculus [35] = experiment: ED50 value was measured by sc administration against streptococcus pneumoniae infection in mice (in vivo, in experiment 1); assay type: functional; method in brief: as §1
Mus musculus [36] = experiment: ED50 value was measured by po administration against staphylococcus aureus infection in mice (in vivo, in experiment 3); assay type: functional; details: Mus musculus, po; read-out: ED50
Mus musculus [37] = experiment: Plasma concentration in mice was determined by subcutaneous administration, 20 mg/kg at 4 hr; assay type: functional, organism-based; design: dose 20 mg/kg; method in brief: as §2
[38] = test system: Staphylococcus epidermidis; experiment: microbe, parasite or virus in culture; assay type: functional
Mus musculus [39] = experiment: ED50 value was measured by sc administration against staphylococcus aureus infection in mice (in vivo, in experiment 1); assay type: functional; method in brief: as §1
Mus musculus [40] = experiment: Plasma concentration in mice was determined by subcutaneous administration, 20 mg/kg at 40 min; assay type: functional, organism-based; design: dose 20 mg/kg; method in brief: as §2
Mus musculus [41] = experiment: Plasma concentration in mice was determined by subcutaneous administration, 20 mg/kg at 1 hr; assay type: functional, organism-based; design: dose 20 mg/kg; method in brief: as §2

For `CC[C@H]1OC(=O)[C@H](C)[C@@H](O[C@H]2C[C@@](C)(OC)[C@@H](O)[C@H](C)O2)[C@H](C)[C@@H](O[C@@H]2O[C@H](C)C[C@H](N(C)C)[C@H]2O)[C@](C)(O)C[C@@H](C)C(=O)[C@H](C)[C@@H](O)[C@]1(C)O` [ERYTHROMYCIN], the MIC (Streptococcus pneumoniae [1]) was 0.008 µg/mL (≈ 0.0109 µM), the ED50 (Mus musculus [2]) was 12 mg/kg and the ED50 (Mus musculus [3]) was 2.5 mg/kg. The Plasma concentration (Mus musculus [4]) was 0.01 µg/mL, the ED50 (Streptococcus pyogenes [5]) was 21 mg/kg and the ED50 (Mus musculus [6]) was 18 mg/kg. The Plasma concentration (Rattus norvegicus [7]) was 0.48 µg/mL, the Activity (Rattus norvegicus [8]) was 7.5 µg/mL and the ED50 (Mus musculus [9]) was 3.5 mg/kg. For the same compound, the Activity (Rattus norvegicus [10]) was 0.04 µg/mL, the Plasma concentration (Mus musculus [11]) was 5.84 µg/mL and the Activity (Rattus norvegicus [12]) was 0.03 µg/mL. The Activity (Rattus norvegicus [13]) was 0.03 µg/mL, the MIC (Haemophilus influenzae) was 1 µg/mL (≈ 1.36 µM) and the Activity (Rattus norvegicus [14]) was 0.04 µg/mL. For the same compound, the Plasma concentration (Rattus norvegicus [15]) was 0.11 µg/mL, the Plasma concentration (Mus musculus [16]) was 0.01 µg/mL and the Activity (Rattus norvegicus [17]) was 0.15 µg/mL. For the same compound, the ED50 (Mus musculus [18]) was 15 mg/kg, the ED50 (Streptococcus pneumoniae [19]) was 44 mg/kg and the Activity (Rattus norvegicus [20]) was 1 µg/mL. It also gave a Plasma concentration (Rattus norvegicus [21]) of 0.7 µg/mL, a Plasma concentration (Rattus norvegicus [22]) of 0.11 µg/mL and an MIC (Streptococcus pyogenes [23]) of 0.015 µg/mL (≈ 0.0204 µM). For the same compound, the MIC (Staphylococcus aureus [24]) was 0.12 µg/mL (≈ 0.164 µM), the Activity (Rattus norvegicus [25]) was 0 µg/mL and the Activity (Rattus norvegicus [26]) was 0 µg/mL. The Activity (Rattus norvegicus [27]) was 10.8 µg/mL, the Plasma concentration (Mus musculus [28]) was 5.96 µg/mL and the ED50 (Staphylococcus aureus [29]) was 41 mg/kg. For the same compound, the Activity (Rattus norvegicus [30]) was 0 µg/mL, the ED50 (Mus musculus [31]) was 4.1 mg/kg and the ED50 (Mus musculus [32]) was 14 mg/kg. It also gave an Activity (Rattus norvegicus [33]) of 0.4 µg/mL, an ED50 (Mus musculus [34]) greater than 100 mg/kg and an ED50 (Mus musculus [35]) of 2.7 mg/kg. The ED50 (Mus musculus [36]) was 71 mg/kg, the Plasma concentration (Mus musculus [37]) was 0 µg/mL and the MIC [38] was 0.06 µg/mL (≈ 0.0818 µM). The ED50 (Mus musculus [39]) was 1.6 mg/kg, the Plasma concentration (Mus musculus [40]) was 4.36 µg/mL and the Plasma concentration (Mus musculus [41]) was 4.26 µg/mL.
